Assay results published in ChEMBL document CHEMBL4411269, “Required Immunoproteasome Subunit Inhibition Profile for Anti-Inflammatory Efficacy and Clinical Candidate KZR-616 ((2 S,3 R)- N-(( S)-3-(Cyclopent-1-en-1-yl)-1-(( R)-2-methyloxiran-2-yl)-1-oxopropan-2-yl)-3-hydroxy-3-(4-methoxyphenyl)-2-(( S)-2-(2-morpholinoacetamido)propanamido)propenamide)” (J Med Chem, 2018).
Converted amounts (≈) assume the structure as drawn. The source made the active and inactive calls. No cut-off for these calls is given here.

Assays:
[1] = Solubility of the compound in phosphate buffer at pH 7.2 at 10 mg/ml after 24 hrs by HPLC-UV method; assay type: physicochemical
Procedure, shortened: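 Compound shaken at a target 10 mg/mL in 50 mM potassium phosphate buffer for 24 h at 25 °C, then centrifuged at 15 000 rpm for 15 min. Supernatant diluted 100-fold in DMSO and quantified by HPLC-UV (220/254/280 nm) against a three-level DMSO standard curve, in duplicate.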

[2] = target: T1, Proteasome Macropain subunit MB1 (Homo sapiens, UniProt P28074); test: Inhibition of 20S proteosome beta 5 in human MOLT4 cells by ELISA; assay type: cell-based
T1 sequence (P28074 whole entry): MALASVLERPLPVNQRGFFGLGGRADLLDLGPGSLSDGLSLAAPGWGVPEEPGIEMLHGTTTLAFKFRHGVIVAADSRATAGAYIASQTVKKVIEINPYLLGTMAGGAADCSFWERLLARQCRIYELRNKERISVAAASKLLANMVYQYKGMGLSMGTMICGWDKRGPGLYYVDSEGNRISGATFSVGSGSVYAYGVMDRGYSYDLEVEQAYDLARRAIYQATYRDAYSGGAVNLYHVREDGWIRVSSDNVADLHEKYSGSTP

[3] = target: T2, Proteasome subunit beta type-9 (Homo sapiens, UniProt P28065); test: Inhibition of LMP2 in human MOLT4 cells by ELISA; assay type: cell-based
T2 sequence (P28065 whole entry): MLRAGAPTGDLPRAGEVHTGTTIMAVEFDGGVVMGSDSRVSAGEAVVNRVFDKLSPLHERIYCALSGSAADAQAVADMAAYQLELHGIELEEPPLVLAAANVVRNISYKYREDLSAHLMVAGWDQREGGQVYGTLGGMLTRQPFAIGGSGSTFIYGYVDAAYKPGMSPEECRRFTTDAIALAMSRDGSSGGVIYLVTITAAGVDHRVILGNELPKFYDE

[4] = target: T3, Proteasome subunit beta type-10 (Homo sapiens, UniProt P40306); test: Inhibition of MECL1 in human MOLT4 cells by ELISA; assay type: cell-based
T3 sequence (P40306 whole entry): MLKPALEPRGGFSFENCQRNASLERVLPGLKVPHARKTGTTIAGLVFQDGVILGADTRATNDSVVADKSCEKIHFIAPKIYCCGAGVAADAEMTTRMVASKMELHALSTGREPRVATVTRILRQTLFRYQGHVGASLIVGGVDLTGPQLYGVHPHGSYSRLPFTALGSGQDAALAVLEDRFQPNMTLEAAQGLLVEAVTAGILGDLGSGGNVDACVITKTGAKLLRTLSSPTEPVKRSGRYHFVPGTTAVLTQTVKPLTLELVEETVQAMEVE

[5] = target: T4, Proteasome subunit beta type-8 (Mus musculus, UniProt P28063); test: Inhibition of LMP7 in mouse A20 cells by ELISA; assay type: cell-based
T4 sequence (P28063 whole entry): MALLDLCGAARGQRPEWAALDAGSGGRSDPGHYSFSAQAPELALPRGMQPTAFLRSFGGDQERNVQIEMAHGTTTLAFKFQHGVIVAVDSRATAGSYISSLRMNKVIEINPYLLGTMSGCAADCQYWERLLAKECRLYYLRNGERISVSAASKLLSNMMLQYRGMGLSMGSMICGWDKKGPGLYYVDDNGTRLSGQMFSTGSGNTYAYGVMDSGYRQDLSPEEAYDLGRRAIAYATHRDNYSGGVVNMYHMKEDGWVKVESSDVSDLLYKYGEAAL
Procedure, shortened: (§1)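 Mouse A20 B-cell lymphoma cell lysate (1 mg/mL, hypotonic 20 mM Tris pH 8, 5 mM EDTA) treated with serially diluted compound for 1 h at 25 °C. Then 5 μM biotinylated active-site probe for 2 h at 25 °C, guanidine denaturation and streptavidin bead capture. Subunit-specific antibody and HRP chemiluminescence, signal normalized to protein, IC50 from percent activity versus DMSO controls.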

[6] = target: T5, Proteasome subunit beta type-5 (Mus musculus, UniProt O55234); test: Inhibition of 20S proteosome beta 5 in mouse A20 cells by ELISA; assay type: cell-based
T5 sequence (O55234 whole entry): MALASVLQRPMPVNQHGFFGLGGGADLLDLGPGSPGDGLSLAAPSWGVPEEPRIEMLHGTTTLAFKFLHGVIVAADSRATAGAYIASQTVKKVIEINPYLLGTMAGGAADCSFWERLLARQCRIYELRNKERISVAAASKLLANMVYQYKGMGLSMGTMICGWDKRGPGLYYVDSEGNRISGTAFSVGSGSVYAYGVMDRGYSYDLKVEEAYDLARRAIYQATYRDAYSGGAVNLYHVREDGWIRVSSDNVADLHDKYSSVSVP

[7] = target: T6, Proteasome subunit beta type-9 (Mus musculus, UniProt P28076); test: Inhibition of LMP2 in mouse A20 cells by ELISA; assay type: cell-based; procedure, shortened: as §1
T6 sequence (P28076 whole entry): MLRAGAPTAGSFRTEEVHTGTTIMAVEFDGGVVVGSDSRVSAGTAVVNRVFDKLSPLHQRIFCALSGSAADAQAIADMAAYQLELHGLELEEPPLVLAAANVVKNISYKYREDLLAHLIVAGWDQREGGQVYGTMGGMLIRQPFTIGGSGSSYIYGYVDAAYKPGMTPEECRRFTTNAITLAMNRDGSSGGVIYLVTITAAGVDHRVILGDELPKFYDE

[8] = target: T7, Proteasome subunit beta type-10 (Mus musculus, UniProt O35955); test: Inhibition of MECL1 in mouse A20 cells by ELISA; assay type: cell-based; procedure, shortened: as §1
T7 sequence (O35955 whole entry): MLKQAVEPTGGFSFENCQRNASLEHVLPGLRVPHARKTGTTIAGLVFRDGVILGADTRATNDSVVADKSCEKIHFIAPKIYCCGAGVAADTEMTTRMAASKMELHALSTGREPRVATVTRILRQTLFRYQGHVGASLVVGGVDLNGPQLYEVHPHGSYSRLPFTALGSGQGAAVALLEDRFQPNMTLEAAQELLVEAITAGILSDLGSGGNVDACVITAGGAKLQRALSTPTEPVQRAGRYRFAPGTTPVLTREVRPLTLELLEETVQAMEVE

[9] = tested on: PBMC; test: Antiinflammatory activity in human PBMC assessed as reduction in LPS-stimulated TNF-alpha expression at 250 nM preincubated for 1 hr followed by LPS stimulation measured after 24 hrs by ELISA; assay type: functional, cell-based
Procedure, shortened: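 Cryopreserved healthy-donor PBMC in RPMI 1640 with 5% heat-inactivated FBS, 250 000 cells/well. Compound (0.1% DMSO final) for 1 h at 37 °C, 5% CO2, then 4 washes with medium. Stimulated with 1 μg/mL LPS for 24 h; supernatant TNFα, IL-6 and IL-12/23p40 by electrochemiluminescent immunoassay. Mean level relative to DMSO controls, n = 6.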

[10] = tested on: PBMC; test: Antiinflammatory activity in human PBMC assessed as reduction in anti-CD3/CD28 antibody-stimulated IFN-gamma expression at 250 nM preincubated for 1 hr followed by anti-CD3/CD28 antibody stimulation measured after 24 hrs by ELISA; assay type: functional, cell-based
Procedure, shortened: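 Healthy-donor PBMC, thawed from cryopreservation, 250 000 cells/well in RPMI 1640/5% FBS. Pretreated 1 h at 37 °C with compound alone or combined (0.1% DMSO final), washed 4 times, then stimulated 24 h with anti-CD3 and anti-CD28 antibodies. TNFα and IFNγ in supernatants by electrochemiluminescent ELISA; expressed relative to DMSO-treated controls (n = 6).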

| solubility at 24 h [1] [µg/mL] | IC50 [2] [nM] | IC50 [3] [nM] | IC50 [4] [nM] | IC50 [5] [nM] | IC50 [6] [nM] | IC50 [7] [µM] | IC50 [8] [nM] | SMILES | Activity [9] | Activity [10] |
| --- | --- | --- | --- | --- | --- | --- | --- | --- | --- | --- |
| 7 (≈ 11.1 µM) | 486 | > 25000 | 71 | 1920 | 378 | > 25 | 305 | Cc1ccc(CC[C@H](NC(=O)[C@H](Cc2ccccc2)NC(=O)[C@H](CC(C)C)NC(=O)CN2CCCCCC2)C(=O)[C@@]2(C)CO2)cc1 | inactive | inactive |
| 491 (≈ 862 µM) | 2670 | 1850 | > 25000 | 374 | 2650 | 3.96 |  | COc1ccc(C[C@H](NC(=O)[C@@H](C)NC(=O)[C@H]2CC[C@H](O)CC2)C(=O)N[C@@H](CC2=CCCC2)C(=O)[C@@]2(C)CO2)cc1 |  |  |
| 7070 (≈ 12100 µM) | 688 | 131 | 623 | 57 | 483 | 0.179 | 522 | COc1ccc([C@@H](O)[C@H](NC(=O)[C@H](C)NC(=O)CN2CCOCC2)C(=O)N[C@@H](CC2=CCCC2)C(=O)[C@@]2(C)CO2)cc1 [ZETOMIPZOMIB] | Active | Active |
